According to ChEMBL document CHEMBL1128519, “Semisynthetic chemical modification of the antifungal lipopeptide echinocandin B (ECB): structure-activity studies of the lipophilic and geometric parameters of polyarylated acyl analogs of ECB” (J Med Chem, 1995):
Values after ≈ are worked out from the molar mass of the structure shown. Numbered stars: 1 amine (or outer) side, 2 acyl side, 3 side chain; on linkers, the order of the positions; unused ones are H or OH. Bridge positions count the residues as written; N and C are the ends. Square brackets hold non-standard residues; d marks the D form. Peptide text beside a SMILES is read from it. * marks the point of attachment. Orn(4R-OH,5R-OH) = O=C([C@H](C[C@@H](O)[C@@H](O)N[*:3])N[*:1])[*:2]; Benzoyl(4-(biphenyl-4-yl)) = O=C(c1ccc(-c2ccc(-c3ccccc3)cc2)cc1)*; X16 = O=C(c1ccc(OCCOCCC23C[C@H]4C[C@@H](C2)C[C@@H](C3)C4)cc1)*; hTyr(3S-OH,4S-OH) = N[C@H](C(=O)O)[C@H](O)[C@@H](O)c1ccc(O)cc1; Benzoyl(4-(4-OctO-Ph)) = CCCCCCCCOc1ccc(-c2ccc(C(=O)*)cc2)cc1; X3 = CC(C)(C)OCCOc1ccc(C#Cc2ccc(-c3ccc(C(=O)*)cc3)cc2)cc1; X4 = CC(C)(C)OCCOc1ccc(-c2ccc(-c3ccc(C(=O)*)cc3)cc2)cc1; X17 = CCCCOCCOc1ccc(C#Cc2ccc(-c3ccc(C(=O)*)cc3)cc2)cc1; X1 = O=C(c1ccc(-c2ccc(-c3ccc(-c4ccccc4)cc3)cc2)cc1)*; X20 = CCCCCOc1ccc(C#Cc2ccc(-c3ccc(C(=O)*)cc3)cc2)cc1; X6 = CCCCOCCOc1ccc(-c2ccc(-c3ccc(C(=O)*)cc3)cc2)cc1; X7 = CCCCCCOc1ccc(-c2ccc(-c3ccc(C(=O)*)cc3)cc2)cc1; X2 = CCCOc1ccc(C#Cc2ccc(-c3ccc(C(=O)*)cc3)cc2)cc1; Pro(3S-OH,4S-Me) = C[C@H]1CN[C@H](C(=O)O)[C@H]1O; X14 = COc1ccc(C#Cc2ccc(-c3ccc(C(=O)*)cc3)cc2)cc1; X5 = O=C(c1ccc(C#Cc2ccc(C#Cc3ccccc3)cc2)cc1)*; X8 = O=C(c1ccc(-c2ccc(C#Cc3ccccc3)cc2)cc1)*; X9 = CCCCCCCCCCOc1ccc2cc(C(=O)*)ccc2c1; Hyp = O=C(O)[C@@H]1C[C@@H](O)CN1

Experiments:
Candida albicans [1] = assay: In vivo antifungal activity administered orally against Candida albicans infections in mice.; format: functional; details: po
In short: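 X-irradiated (400 r, 24 h prior) male ICR mice infected iv with 2 × 10^6 C. albicans A26 cells. Oral gavage in cremophor (5%)/linoleic acid (8%)/water vehicle, b.i.d. × 4 starting immediately post-infection. 10 mice per dose level. Study ends at day 7; ED50 = dose giving 50% survival, by Reed-Muench.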

Candida albicans [2] = assay: In vivo antifungal activity administered intraperitoneally against Candida albicans infections in mice.; format: functional; details: ip
In short: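 Male ICR mice (18-20 g), X-irradiated with 400 r 24 h before iv tail-vein infection with 2 × 10^6 C. albicans A26 cells in saline. Compounds suspended in β-cyclodextrin, given parenterally at 0, 4, 24 and 48 h post-infection. 10 mice per dose, top dose 10 mg/kg with 2-fold dilutions down to 0.039 mg/kg. 7-day survival; ED50 by Reed-Muench.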

Candida albicans [3] = assay: Antifungal activity against Candida albicans; format: functional
In short: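 Broth microdilution, C. albicans A26 (ATCC 62342) grown on Sabouraud dextrose agar at 35 °C; inoculum 1 × 10^5 conidia/mL in antibiotic 3 broth. Compounds dissolved at 1.0 mg/mL in methanol, 2-fold serial dilutions from 80 µg/mL, duplicate. Read after 48 h at 35 °C. MIC = lowest concentration completely inhibiting visible growth.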

[4] = molecular target: Beta-1,3-glucan synthase (Candida albicans) (UniProt O13428); assay: In vitro inhibition of glucan synthase obtained from Candida albicans at a concentration of 10 ug/mL.
In short: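 Purified, solubilized β-(1,3)-D-glucan synthase prepared from C. albicans. Percent inhibition measured at 10 µg/mL compound, single determination.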

Beta-1,3-glucan synthase (Candida albicans), sequence (O13428 as listed by the source): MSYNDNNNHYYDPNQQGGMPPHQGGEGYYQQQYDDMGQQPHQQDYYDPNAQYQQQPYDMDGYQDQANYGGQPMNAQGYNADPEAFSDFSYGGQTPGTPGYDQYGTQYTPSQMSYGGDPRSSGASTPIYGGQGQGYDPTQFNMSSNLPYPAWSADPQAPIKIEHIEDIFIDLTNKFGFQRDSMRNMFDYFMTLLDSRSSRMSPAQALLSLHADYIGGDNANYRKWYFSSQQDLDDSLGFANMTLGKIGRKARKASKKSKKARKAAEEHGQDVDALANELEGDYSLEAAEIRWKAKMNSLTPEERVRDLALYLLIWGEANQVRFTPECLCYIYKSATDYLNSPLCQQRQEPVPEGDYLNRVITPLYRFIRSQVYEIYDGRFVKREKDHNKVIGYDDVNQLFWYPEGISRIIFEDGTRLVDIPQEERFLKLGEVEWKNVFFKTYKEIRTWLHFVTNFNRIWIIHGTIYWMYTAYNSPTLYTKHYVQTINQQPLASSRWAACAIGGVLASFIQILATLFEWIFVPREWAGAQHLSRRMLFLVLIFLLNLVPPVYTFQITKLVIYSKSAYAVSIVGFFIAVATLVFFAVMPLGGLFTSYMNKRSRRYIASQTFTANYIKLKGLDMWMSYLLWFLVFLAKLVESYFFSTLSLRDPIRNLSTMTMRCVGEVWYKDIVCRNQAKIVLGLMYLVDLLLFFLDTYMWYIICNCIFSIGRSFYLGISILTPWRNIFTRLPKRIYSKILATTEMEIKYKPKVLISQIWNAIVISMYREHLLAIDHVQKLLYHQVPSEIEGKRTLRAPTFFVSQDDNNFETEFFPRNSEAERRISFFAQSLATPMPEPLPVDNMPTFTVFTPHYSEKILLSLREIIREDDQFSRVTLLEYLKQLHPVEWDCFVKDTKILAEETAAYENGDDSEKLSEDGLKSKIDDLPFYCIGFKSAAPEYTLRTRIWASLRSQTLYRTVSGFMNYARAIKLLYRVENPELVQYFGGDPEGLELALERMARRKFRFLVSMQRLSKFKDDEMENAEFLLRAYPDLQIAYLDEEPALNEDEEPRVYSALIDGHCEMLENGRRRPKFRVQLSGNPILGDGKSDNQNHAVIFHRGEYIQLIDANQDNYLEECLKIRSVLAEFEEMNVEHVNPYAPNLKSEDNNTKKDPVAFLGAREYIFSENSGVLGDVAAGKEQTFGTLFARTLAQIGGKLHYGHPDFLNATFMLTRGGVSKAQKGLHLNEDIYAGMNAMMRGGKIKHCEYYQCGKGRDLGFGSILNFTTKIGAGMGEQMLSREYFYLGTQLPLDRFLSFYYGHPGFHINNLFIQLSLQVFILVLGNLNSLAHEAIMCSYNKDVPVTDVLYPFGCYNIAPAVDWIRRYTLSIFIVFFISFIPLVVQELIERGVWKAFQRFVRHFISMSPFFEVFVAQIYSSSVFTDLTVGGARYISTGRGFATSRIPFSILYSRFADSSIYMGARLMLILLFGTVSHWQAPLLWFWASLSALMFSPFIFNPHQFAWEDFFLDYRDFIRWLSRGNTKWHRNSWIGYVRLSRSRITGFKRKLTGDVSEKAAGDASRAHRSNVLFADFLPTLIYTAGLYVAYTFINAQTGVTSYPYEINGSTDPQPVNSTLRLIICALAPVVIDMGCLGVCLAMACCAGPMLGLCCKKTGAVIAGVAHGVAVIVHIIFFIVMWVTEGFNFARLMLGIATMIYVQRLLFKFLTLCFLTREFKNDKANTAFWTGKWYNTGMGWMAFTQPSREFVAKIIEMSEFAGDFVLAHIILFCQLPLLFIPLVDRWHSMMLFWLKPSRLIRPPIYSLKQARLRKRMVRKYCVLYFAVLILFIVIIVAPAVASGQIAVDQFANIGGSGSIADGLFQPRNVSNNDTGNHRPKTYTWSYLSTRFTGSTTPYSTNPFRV

Structure (SMILES) | ED50 (Candida albicans [1]) [mg/kg] | ED50 (Candida albicans [2]) [mg/kg] | MIC (Candida albicans [3]) [µg/mL] | inhibition [4] [%]
C[C@@H](O)[C@@H]1NC(=O)[C@H]([C@H](O)[C@@H](O)c2ccc(O)cc2)NC(=O)[C@@H]2C[C@@H](O)CN2C(=O)[C@H]([C@@H](C)O)NC(=O)[C@@H](NC(=O)c2ccc(-c3ccc(-c4ccc(-c5ccccc5)cc4)cc3)cc2)C[C@@H](O)[C@@H](O)NC(=O)[C@@H]2[C@@H](O)[C@@H](C)CN2C1=O (X1-[Orn(4R-OH,5R-OH)]T[Hyp][hTyr(3S-OH,4S-OH)]T[Pro(3S-OH,4S-Me)]; lactam 1-C) | 39.7 | 0.4 | < 0.01 | 74.7
CCCOc1ccc(C#Cc2ccc(-c3ccc(C(=O)N[C@H]4C[C@@H](O)[C@@H](O)NC(=O)[C@@H]5[C@@H](O)[C@@H](C)CN5C(=O)[C@H]([C@@H](C)O)NC(=O)[C@H]([C@H](O)[C@@H](O)c5ccc(O)cc5)NC(=O)[C@@H]5C[C@@H](O)CN5C(=O)[C@H]([C@@H](C)O)NC4=O)cc3)cc2)cc1 (X2-[Orn(4R-OH,5R-OH)]T[Hyp][hTyr(3S-OH,4S-OH)]T[Pro(3S-OH,4S-Me)]; lactam 1-C) | 7 | 0.4 | < 0.01 | 83.5
C[C@@H](O)[C@@H]1NC(=O)[C@H]([C@H](O)[C@@H](O)c2ccc(O)cc2)NC(=O)[C@@H]2C[C@@H](O)CN2C(=O)[C@H]([C@@H](C)O)NC(=O)[C@@H](NC(=O)c2ccc(-c3ccc(C#Cc4ccc(OCCOC(C)(C)C)cc4)cc3)cc2)C[C@@H](O)[C@@H](O)NC(=O)[C@@H]2[C@@H](O)[C@@H](C)CN2C1=O (X3-[Orn(4R-OH,5R-OH)]T[Hyp][hTyr(3S-OH,4S-OH)]T[Pro(3S-OH,4S-Me)]; lactam 1-C) | 7.6 | 0.2 | 0.02 (≈ 0.0167 µM) | 82.4
C[C@@H](O)[C@@H]1NC(=O)[C@H]([C@H](O)[C@@H](O)c2ccc(O)cc2)NC(=O)[C@@H]2C[C@@H](O)CN2C(=O)[C@H]([C@@H](C)O)NC(=O)[C@@H](NC(=O)c2ccc(-c3ccc(-c4ccc(OCCOC(C)(C)C)cc4)cc3)cc2)C[C@@H](O)[C@@H](O)NC(=O)[C@@H]2[C@@H](O)[C@@H](C)CN2C1=O (X4-[Orn(4R-OH,5R-OH)]T[Hyp][hTyr(3S-OH,4S-OH)]T[Pro(3S-OH,4S-Me)]; lactam 1-C) | 21.3 | 0.4 | 0.06 (≈ 0.0513 µM) | 76.1
C[C@@H](O)[C@@H]1NC(=O)[C@H]([C@H](O)[C@@H](O)c2ccc(O)cc2)NC(=O)[C@@H]2C[C@@H](O)CN2C(=O)[C@H]([C@@H](C)O)NC(=O)[C@@H](NC(=O)c2ccc(C#Cc3ccc(C#Cc4ccccc4)cc3)cc2)C[C@@H](O)[C@@H](O)NC(=O)[C@@H]2[C@@H](O)[C@@H](C)CN2C1=O (X5-[Orn(4R-OH,5R-OH)]T[Hyp][hTyr(3S-OH,4S-OH)]T[Pro(3S-OH,4S-Me)]; lactam 1-C) | 16 | 4.5 | 0.01 (≈ 0.00907 µM) | 81.3
CCCCOCCOc1ccc(-c2ccc(-c3ccc(C(=O)N[C@H]4C[C@@H](O)[C@@H](O)NC(=O)[C@@H]5[C@@H](O)[C@@H](C)CN5C(=O)[C@H]([C@@H](C)O)NC(=O)[C@H]([C@H](O)[C@@H](O)c5ccc(O)cc5)NC(=O)[C@@H]5C[C@@H](O)CN5C(=O)[C@H]([C@@H](C)O)NC4=O)cc3)cc2)cc1 (X6-[Orn(4R-OH,5R-OH)]T[Hyp][hTyr(3S-OH,4S-OH)]T[Pro(3S-OH,4S-Me)]; lactam 1-C) | 13.6 | 0.3 | 0.03 (≈ 0.0256 µM) | 80.1
CCCCCCOc1ccc(-c2ccc(-c3ccc(C(=O)N[C@H]4C[C@@H](O)[C@@H](O)NC(=O)[C@@H]5[C@@H](O)[C@@H](C)CN5C(=O)[C@H]([C@@H](C)O)NC(=O)[C@H]([C@H](O)[C@@H](O)c5ccc(O)cc5)NC(=O)[C@@H]5C[C@@H](O)CN5C(=O)[C@H]([C@@H](C)O)NC4=O)cc3)cc2)cc1 (X7-[Orn(4R-OH,5R-OH)]T[Hyp][hTyr(3S-OH,4S-OH)]T[Pro(3S-OH,4S-Me)]; lactam 1-C) | 6.8 | 0.8 | 0.03 (≈ 0.026 µM) | –
C[C@@H](O)[C@@H]1NC(=O)[C@H]([C@H](O)[C@@H](O)c2ccc(O)cc2)NC(=O)[C@@H]2C[C@@H](O)CN2C(=O)[C@H]([C@@H](C)O)NC(=O)[C@@H](NC(=O)c2ccc(-c3ccc(C#Cc4ccccc4)cc3)cc2)C[C@@H](O)[C@@H](O)NC(=O)[C@@H]2[C@@H](O)[C@@H](C)CN2C1=O (X8-[Orn(4R-OH,5R-OH)]T[Hyp][hTyr(3S-OH,4S-OH)]T[Pro(3S-OH,4S-Me)]; lactam 1-C) | 18.8 | 0.6 | 0.039 (≈ 0.0362 µM) | 75.8
CCCCCCCCCCOc1ccc2cc(C(=O)N[C@H]3C[C@@H](O)[C@@H](O)NC(=O)[C@@H]4[C@@H](O)[C@@H](C)CN4C(=O)[C@H]([C@@H](C)O)NC(=O)[C@H]([C@H](O)[C@@H](O)c4ccc(O)cc4)NC(=O)[C@@H]4C[C@@H](O)CN4C(=O)[C@H]([C@@H](C)O)NC3=O)ccc2c1 (X9-[Orn(4R-OH,5R-OH)]T[Hyp][hTyr(3S-OH,4S-OH)]T[Pro(3S-OH,4S-Me)]; lactam 1-C) | 46.1 | 1.6 | 0.005 (≈ 0.00451 µM) | 82.2
COc1ccc(C#Cc2ccc(-c3ccc(C(=O)N[C@H]4C[C@@H](O)[C@@H](O)NC(=O)[C@@H]5[C@@H](O)[C@@H](C)CN5C(=O)[C@H]([C@@H](C)O)NC(=O)[C@H]([C@H](O)[C@@H](O)c5ccc(O)cc5)NC(=O)[C@@H]5C[C@@H](O)CN5C(=O)[C@H]([C@@H](C)O)NC4=O)cc3)cc2)cc1 (X14-[Orn(4R-OH,5R-OH)]T[Hyp][hTyr(3S-OH,4S-OH)]T[Pro(3S-OH,4S-Me)]; lactam 1-C) | 19 | – | 0.02 (≈ 0.018 µM) | 81
C[C@@H](O)[C@@H]1NC(=O)[C@H]([C@H](O)[C@@H](O)c2ccc(O)cc2)NC(=O)[C@@H]2C[C@@H](O)CN2C(=O)[C@H]([C@@H](C)O)NC(=O)[C@@H](NC(=O)c2ccc(OCCOCCC34C[C@H]5C[C@@H](C3)C[C@@H](C4)C5)cc2)C[C@@H](O)[C@@H](O)NC(=O)[C@@H]2[C@@H](O)[C@@H](C)CN2C1=O (X16-[Orn(4R-OH,5R-OH)]T[Hyp][hTyr(3S-OH,4S-OH)]T[Pro(3S-OH,4S-Me)]; lactam 1-C) | > 50 | – | 0.039 (≈ 0.0347 µM) | 72.3
CCCCOCCOc1ccc(C#Cc2ccc(-c3ccc(C(=O)N[C@H]4C[C@@H](O)[C@@H](O)NC(=O)[C@@H]5[C@@H](O)[C@@H](C)CN5C(=O)[C@H]([C@@H](C)O)NC(=O)[C@H]([C@H](O)[C@@H](O)c5ccc(O)cc5)NC(=O)[C@@H]5C[C@@H](O)CN5C(=O)[C@H]([C@@H](C)O)NC4=O)cc3)cc2)cc1 (X17-[Orn(4R-OH,5R-OH)]T[Hyp][hTyr(3S-OH,4S-OH)]T[Pro(3S-OH,4S-Me)]; lactam 1-C) | 10.6 | – | 0.02 (≈ 0.0167 µM) | 81.9
CCCCCOc1ccc(C#Cc2ccc(-c3ccc(C(=O)N[C@H]4C[C@@H](O)[C@@H](O)NC(=O)[C@@H]5[C@@H](O)[C@@H](C)CN5C(=O)[C@H]([C@@H](C)O)NC(=O)[C@H]([C@H](O)[C@@H](O)c5ccc(O)cc5)NC(=O)[C@@H]5C[C@@H](O)CN5C(=O)[C@H]([C@@H](C)O)NC4=O)cc3)cc2)cc1 (X20-[Orn(4R-OH,5R-OH)]T[Hyp][hTyr(3S-OH,4S-OH)]T[Pro(3S-OH,4S-Me)]; lactam 1-C) | 8.8 | – | < 0.01 | 82.3
CCCCCCCCOc1ccc(-c2ccc(C(=O)N[C@H]3C[C@@H](O)[C@@H](O)NC(=O)[C@@H]4[C@@H](O)[C@@H](C)CN4C(=O)[C@H]([C@@H](C)O)NC(=O)[C@H]([C@H](O)[C@@H](O)c4ccc(O)cc4)NC(=O)[C@@H]4C[C@@H](O)CN4C(=O)[C@H]([C@@H](C)O)NC3=O)cc2)cc1 ({Benzoyl(4-(4-OctO-Ph))}-[Orn(4R-OH,5R-OH)]T[Hyp][hTyr(3S-OH,4S-OH)]T[Pro(3S-OH,4S-Me)]; lactam 1-C) | 27.3 | 0.5 | 0.0025 (≈ 0.00226 µM) | 81.5
C[C@@H](O)[C@@H]1NC(=O)[C@H]([C@H](O)[C@@H](O)c2ccc(O)cc2)NC(=O)[C@@H]2C[C@@H](O)CN2C(=O)[C@H]([C@@H](C)O)NC(=O)[C@@H](NC(=O)c2ccc(-c3ccc(-c4ccccc4)cc3)cc2)C[C@@H](O)[C@@H](O)NC(=O)[C@@H]2[C@@H](O)[C@@H](C)CN2C1=O ({Benzoyl(4-(biphenyl-4-yl))}-[Orn(4R-OH,5R-OH)]T[Hyp][hTyr(3S-OH,4S-OH)]T[Pro(3S-OH,4S-Me)]; lactam 1-C) | > 50 | 1.3 | 0.078 (≈ 0.074 µM) | 78.8
